Experiment: Toxicity liver stage against HepG2, at 10uM
Assay type: cell-based
Parameters: test concentration 10 uM, cell line HepG2-A16-CD81EGFP
Details: human, HepG2-A16-CD81EGFP cells; read-out: INHIBITION
Method in brief: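 Uninfected HepG2-A16-CD81EGFP cells, 3 × 10^3 per well, 1536-well, plated on prespotted compound at 10 μM final, parasite-free screening media added to match infected plates; puromycin 10 μM positive, DMSO 0.5% negative; run in parallel with 48 h PbLuc assay at 37 °C, 5% CO2; viability by CellTiter-Glo luminescence, normalized to controls.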

| Structure (SMILES) | cytotoxicity at 10 µM [%] |
| --- | --- |
| CSc1ccccc1C(=O)C1CCCN(Cc2ccccn2)C1 (stereo not drawn) | -6.12 |
| CSCCC(=O)N1CC[C@@H](N2CCN(c3ccccc3F)CC2)[C@H](O)C1 | -91.4 |
| CC(C)(C)CC(=O)N1CC[C@H]2NC(=O)N(Cc3ccccc3)C(=O)[C@H]21 | -0.171 |
| CCc1noc(-c2cccc(OCC(=O)NC(C)C)c2)n1 | -6.53 |
| COCCCNC(=O)Cn1c(C)cc(=O)n2nc(-c3cccs3)nc12 | 2.05 |
| Cc1ccc2oc(SCC(=O)NC(C)(C)C)nc2n1 | -0.3 |
| COC(=O)CNC(=O)Cn1ccc2cccc(OC)c21 | -34.9 |
| Cc1ccccc1NC(=O)NCC(C)(O)c1cccs1 (stereo not drawn) | 8.5 |
| O=C1[C@@H]2CCN(CC3CC3)C[C@@H]2OCCN1c1ccsc1 | 10.5 |
| CC1c2ncc(Cn3cncn3)n2CCN1C(=O)N(C)C (stereo not drawn) | 0.267 |
| COCC(=O)N1CC[C@H]2OCC[C@@]2(c2nc(C)no2)C1 | -0.461 |
| CSc1ccc(NC(=O)Nc2ccc3c(c2)N(S(C)(=O)=O)CC3)cc1 | 48.5 |
| CN1CCCc2c1nc1c(c2N)CCC1 | 10.2 |
| Cc1cnc(NC(=O)C(C)n2ccc(C(F)(F)F)n2)s1 (stereo not drawn) | 1.75 |
| O=S(=O)(c1cc(F)ccc1F)n1cc(Cl)cn1 | 4.52 |
| CN(CCc1cn[nH]c1)C(=O)CCc1ccc(Cl)cc1 | 1.82 |
| COc1ccccc1C1Cn2c(C)cnc2CN1Cc1ccc(C)nc1 (stereo not drawn) | -3.18 |
| O=C(NCCCn1cccn1)C1COCC(=O)N1Cc1ccccc1 (stereo not drawn) | -8.57 |
| Cc1ccccc1-n1ccnc1S(=O)(=O)Cc1nsc(N(C)C)n1 | 2.56 |
| CC(C)c1ccc(CNC(c2ccc(F)cn2)C(C)C)cc1 (stereo not drawn) | -4.45 |
| Cc1nc(COC(=O)c2cccc3c2OCCO3)cs1 | 1.4 |

| Structure (SMILES) | cytotoxicity at 10 µM [%] |
| --- | --- |
| COC1CCN(S(=O)(=O)N2CCCC2c2ccco2)CC1 (stereo not drawn) | 11 |
| CCC(C#N)NC(=O)CCCOc1cccc(C(C)=O)c1 (stereo not drawn) | -35.1 |
| CCc1csc(C2CCCN(C(=O)c3ccc(=O)n(C)n3)C2)n1 (stereo not drawn) | -44.1 |
| O=C1CN(c2ccc(C(=O)N3CCc4ccccc43)cn2)CCN1 | 2.66 |
| CCCn1nnnc1COC(=O)C1COc2ccccc2O1 (stereo not drawn) | 3.72 |
| O=C1N(CC2CC2)C(c2cncs2)NC12CCCC2 (stereo not drawn) | -3.84 |
| O=C(Nc1ccccc1)C1CCN(C(=O)COc2ccccc2F)CC1 | 8.94 |
| CC(C)N(C)CC(=O)Nc1ccc(-n2ccc(C(N)=O)n2)cc1 | -3.54 |
| CN(Cc1cccc(C(N)=O)c1)c1ncc(C(N)=O)cc1Cl | -3.73 |
| CN(Cc1ccc2c(c1)OCO2)C(=O)c1ccn(C)c(=O)c1 | 3.01 |
| COc1ccc(OC)c(C(C)NC(=O)Nc2nnc(C)s2)c1 (stereo not drawn) | 14.7 |
| CN(Cc1ccccc1NCc1cccnc1)C(=O)c1cccs1 | 0.205 |
| CCOc1ccc(CNC(=O)N(C)Cc2ncnn2C)cc1C | -16 |
| Cc1ccc(C2CCCCCN2CCCS(C)(=O)=O)o1 (stereo not drawn) | -4.3 |
| CN(Cc1cnn(C)c1)C(CO)c1cccc(Br)c1 (stereo not drawn) | -2.86 |
| O=C(CNc1cccc(CC(F)(F)F)c1)NCc1ccco1 | -46.3 |
| CN(C)Cc1ccc(CNC(=O)NCC2(C)CCCS2)cc1 (stereo not drawn) | -12.9 |
| CC(C)n1nccc1NC(=O)CN1CCc2sccc2C1 | 0.583 |
| CCOC(C)c1noc(CN(C)C(=O)c2ccncc2)n1 (stereo not drawn) | 14.5 |
| O=C(NC1CCc2ccccc2C1)N1CCN(C(=O)C2CCC2)CC1 (stereo not drawn) | -5.59 |
| Cc1cccc(S(=O)(=O)N2C[C@@H]3C[C@@H](c4nc(C)no4)O[C@@H]3C2)c1 | -1.05 |

| Structure (SMILES) | cytotoxicity at 10 µM [%] |
| --- | --- |
| Cn1ccc(-c2cc(C(=O)N3CCCCC3)c3ccccn23)n1 | -45.7 |
| Nc1cc(C(=O)N2CCCC(C(=O)CCc3ccccc3)C2)ccn1 (stereo not drawn) | -6.97 |
| Cc1ccc2cc(CN(C)Cc3ccncn3)c(=O)[nH]c2c1 | 10.3 |
| Cn1cc(CN2CCC(Cn3cc(-c4ccccc4)nn3)CC2)cn1 | 9.47 |
| Cc1nc(C2CCCNC2)cc(N(Cc2nccn2C)C2CC2)n1 (stereo not drawn) | -3.42 |
| CCCc1nc(C)c(CNc2nc(C)nc3oc(C)nc23)s1 | -44.6 |
| c1ccc(Oc2nccc3occc23)c(CN2CCCCC2)c1 | -10.1 |
| CCC1CCC(NCCN2CCOCC2)CC1 (stereo not drawn) | 3.62 |
| CCCC(=O)N(Cc1ccncc1)C(C)CC (stereo not drawn) | 9.66 |
| CN(C)CCn1ccnc1C1CCCN(c2nccc3ccccc23)C1 (stereo not drawn) | -7.55 |
| COc1cccc(OCCN2CC[C@@](O)(C3CCOCC3)[C@H](C)C2)c1 | -7.03 |
| Cc1nccn1CCCN1CCCC(c2ccccc2)C1 (stereo not drawn) | -24.8 |
| OCc1ccc(CN2CCC(n3cc(C4CCCCC4)nn3)CC2)o1 | 1.02 |
| Cc1nccn1CCN(C)C(=O)C1CCN(C(=O)C2CCCC2)CC1 | -4.06 |
| CC[C@@H](CO)NC(=O)c1cc(COc2ccc(OC)cc2Cl)[nH]n1 | -34.4 |
| O=C(Nc1ccc(S(=O)(=O)Nc2ccccc2)cc1)N1CCCC1 | 10.9 |
| COC(=O)NCC(=O)N(C)Cc1csc(-c2cccs2)n1 | -2.67 |
| CN(Cc1cn(C2CCNCC2)nn1)CC1CCCO1 (stereo not drawn) | -4.76 |
| CN1CCC(Oc2ccc(-n3ccnc3-c3ccncc3)cc2)CC1 | -3.05 |
| c1ccc2c(c1)CC(N1CCCN(Cc3cccc4nonc34)CC1)C2 | -2.37 |
| Cc1nc(CN2CCCC2c2noc(C3CC3)n2)oc1C (stereo not drawn) | -8.13 |

| Structure (SMILES) | cytotoxicity at 10 µM [%] |
| --- | --- |
| CCc1ccc(CNc2cc(N3CCCC3CO)ncn2)s1 (stereo not drawn) | -13 |
| COc1ncccc1NC(=O)NC1CCOc2ccccc21 (stereo not drawn) | -7.62 |
| Cc1ccc(C(=O)N2CCC(Oc3ccc(F)cc3F)CC2)c(=O)[nH]1 | 7.63 |
| O=C(Cc1n[nH]c2ccccc12)N1CCC(Nc2cccnn2)CC1 | -7.44 |
| Cc1cnn(CC2CCCN2C(=O)c2cnc3n[nH]c(C)c3c2)c1 (stereo not drawn) | 8.73 |
| CC(C)c1nnc2n1CCN(C(=O)c1ccc(CN(C)C)cc1)C2 | 5.2 |
| Cc1nnc(N2CCC(CN(C)C(C)C)CC2)c(C#N)c1C | 3.63 |
| c1nc(CCC2CCCN2)cc(N2CCCOCC2)n1 (stereo not drawn) | 3.91 |
| CN(C)C(=O)C1OC2(CCN(c3ncc(F)cn3)CC2)c2ccccc21 (stereo not drawn) | 6.27 |
| O=C(NCC1OCCc2cn(CC3CCOCC3)nc21)c1ccsc1 (stereo not drawn) | 4.84 |
| Cn1ncc2c1CN(Cc1ccccc1F)CC2COCC1CC1 (stereo not drawn) | 1.47 |
| CN(Cc1cccnc1)C1CC2(CCN(c3ncc(F)cn3)CC2)C1 | 18 |
| FC1(F)CCN(Cc2ccncc2)CC12CCN(Cc1ccccn1)C2 (stereo not drawn) | 10.2 |
| c1ccn(Cc2noc3c2CN(Cc2ccsc2)CC3)c1 | 9.37 |
| Cn1cnc(S(=O)(=O)N2C[C@H]3CN(Cc4cccnc4)C[C@H]3C2)c1 | 8.46 |
| Cc1cc(S(=O)(=O)NCC(C)(C)N)c(F)cc1F | 3.8 |
| Cc1cc(C(=O)N2CCC3(CC2)C(=O)N(C)CCN3CC(C)C)c(C)o1 | -112 |
| Cn1nnc2c1C(COCc1ccccn1)CN(Cc1ccoc1)C2 (stereo not drawn) | 5.94 |
| CN1CC(=O)N(c2ccccc2)CC12CCN(CC1CC1)C2 (stereo not drawn) | 4.42 |
| CO[C@@H]1CCN(S(=O)(=O)c2cn(C)cn2)[C@H]1Cc1cnn(C)c1 | 4.56 |

From ChEMBL document CHEMBL4513216, “Probing the Open Global Health Chemical Diversity Library for Multistage-Active Starting Points for Next-Generation Antimalarials” (ACS Infect Dis, 2020)
